Screening data: PubChem BioAssay, Johns Hopkins Ion Channel Center
MrgX1 antag: antagonists of human MrgX1 receptor. MRGX1-HEK293 calcium flux, Fluo-4, BAM8-22 antagonism; stronger effect = lower value. B-score at 10 µM. 310,000 tested, 1.3% active. AID 588676;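 active = calcium-response B-score plate-corrected more than 3 library SD below zero, starting fluorescence within 5 deviations, no agonist response on first addition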;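 also: peak minus trough fluorescence over baseline after final BAM8-22 challenge near maximal dose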
Target sequence (Q96LB2 whole entry, looked up): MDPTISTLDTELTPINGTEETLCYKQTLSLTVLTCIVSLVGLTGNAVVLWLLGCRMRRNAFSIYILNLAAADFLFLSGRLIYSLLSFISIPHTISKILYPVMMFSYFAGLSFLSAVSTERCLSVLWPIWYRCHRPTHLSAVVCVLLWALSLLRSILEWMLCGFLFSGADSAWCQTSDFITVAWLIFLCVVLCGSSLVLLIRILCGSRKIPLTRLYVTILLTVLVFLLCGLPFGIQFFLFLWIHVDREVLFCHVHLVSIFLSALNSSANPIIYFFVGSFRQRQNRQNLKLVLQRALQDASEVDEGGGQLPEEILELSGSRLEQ
RGS4 block: inhibitors of human RGS4; HEK293 M3R/RGS4 inducible, Fluo-4 calcium flux; stronger effect = higher value; triggered by carbachol at its EC20; B-score at 10 µM; 310,000 tested, 0.45% active; AID 463165;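 active = B-score, a plate-corrected calcium signal, over three deviations above library mean, with baseline fluorescence within five deviations of library mean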;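 also: RGS4 expression induced by doxycycline in cells with stable M3 receptor; B-score is computed from the integrated fluorescence ratio over baseline after carbachol; higher B-score means a larger calcium signal and so more RGS4 inhibition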
Target sequence (P49798 whole entry, looked up): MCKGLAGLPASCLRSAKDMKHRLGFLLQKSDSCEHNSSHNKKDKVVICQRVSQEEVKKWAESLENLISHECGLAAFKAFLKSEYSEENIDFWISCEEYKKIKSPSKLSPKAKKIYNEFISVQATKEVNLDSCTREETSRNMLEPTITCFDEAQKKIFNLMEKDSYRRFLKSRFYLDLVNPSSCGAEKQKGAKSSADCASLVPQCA
MrgX1 ag: activates human MrgX1 receptor signaling | Q96LB2 | MrgX1-HEK293 cells, Fluo-4 calcium fluorescence, agonist mode; stronger effect = higher value | AID 588627 | 310,000 tested, 0.44% active | B-score at 10 µM;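 active = calcium response B-score plate-corrected fluorescence ratio at least 3 library SD, with starting fluorescence B-score inside 5 SD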
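System – MrgX1-expressing HEK293 cells · Incubation – cells plated overnight, dye loaded 0.5 h 37 °C, 0.5 h room temperature · Technique – kinetic Fluo-4 NW fluorescence of intracellular calcium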
MrgX1 PAM: human MrgX1 positive allosteric modulation, primary screen | MrgX1-HEK293, Fluo-4 calcium flux, FDSS; stronger effect = higher value | B-score at 10 µM | 310,000 tested, 0.63% active;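 active = plate-corrected calcium response at least 3 library SD above typical, normal starting fluorescence, not activating the receptor alone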;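 also: compound read alongside a low EC10 to EC30 dose of BAM8-22 agonist; peak minus trough fluorescence over baseline measured at the second addition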
RGS4 pot: RGS4 potentiation or activation; HEK293 M3R/inducible RGS4, carbachol calcium flux Fluo4; stronger effect = lower value; B-score at 10 µM; 310,000 tested, 0.92% active;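 active = B-score of the integrated calcium signal more than 4 SD below the library mean, with starting fluorescence not abnormally high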;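 also: negative B-score means reduced calcium response which marks RGS4 activation or potentiation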
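Also added: carbachol at ECmax as muscarinic agonist stimulus; Assay system: HEK293 cells with stable M3R and inducible RGS4; Timing: overnight RGS4 induction, 30 min dye load 37 °C, 20 min compound RT; Measured by: Fluo4-AM (2 µM) calcium-flux fluorescence, kinetic read.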
MrgX1 ant reconf: reconfirmed antagonist of human MrgX1 receptor signaling; remaining BAM8-22 calcium response % of control (stronger effect = lower value), % at 10 µM; shares compounds with MrgX1 antag; MrgX1-HEK293, BAM8-22 calcium flux, Fluo-4; stronger effect = lower value; 2,300 tested, 19% active;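 active = remaining agonist calcium response no higher than 100% minus 3 SD of agonist-only control wells, with starting fluorescence near control levels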;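 also: agonist BAM8-22 given at a near maximal EC90 to ECmax level; peak minus minimum fluorescence divided by baseline after agonist addition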
HEK293 Ca flux: activity in parental HEK293 cells lacking MrgX1 | shares compounds with MrgX1 antag | Fluo-4 calcium fluorescence, FDSS | fluorescence ratio F(max-min)/F0 at 10 µM | 4,000 tested, 2% active | AID 624111;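 active = duplicate-averaged calcium fluorescence ratio at least three times the standard deviation of buffer wells, a nonspecific response in parental cells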
HEK293 Ca counter: activity in parental HEK293 cells without MrgX1; shares compounds with MrgX1 antag; parental HEK293 calcium flux, Fluo-4 fluorescence ratio; stronger effect = higher value; fluorescence ratio F(max-min)/F0 at 10 µM; 4,000 tested, 0.4% active; AID 624114;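 active = calcium fluorescence ratio, averaged over duplicates, at least 3 SD of the buffer-well ratio, meaning a nonspecific response in receptor-free cells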;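 also: untransfected parental HEK293 lacking MrgX1 used as counterscreen for MrgX1 allosteric activators; fluorescence change taken during the second addition on a kinetic imager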
HEK293 Ca cntr2: MrgX1 activator counter-screen hit in parental HEK293 cells; shares compounds with MrgX1 antag; Fluo-4 calcium fluorescence (FDSS); stronger effect = higher value; fluorescence ratio F(max-min)/F0 at 10 µM; 4,000 tested, 8.7% active; AID 624115;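 active = calcium fluorescence ratio at least three times the spread of buffer wells, meaning a non-specific response in parental cells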
Numbers stand for hits; – = inactive; · = no result shown. The list is not random: actives were taken first. Their share in the collection is about 3.5%.

SMILES | MrgX1 antag | RGS4 block | MrgX1 ag | MrgX1 PAM | RGS4 pot | MrgX1 ant reconf | HEK293 Ca flux | HEK293 Ca counter | HEK293 Ca cntr2
CCOC(=O)C(Cc1cc(C(C)=O)ccc1OC(C)C)C(=O)OCC | – | – | – | – | – | · | · | · | ·
COc1ccc2[nH]c(=O)c(CN(c3ccc(C)c(C)c3)S(C)(=O)=O)cc2c1 | -4.54 | – | – | – | – | – | – | – | –
CCOc1ccc(NC(=O)CN(C)S(=O)(=O)c2cccc3cccnc23)cc1 | – | – | – | – | – | · | · | · | ·
CCCCN(CC(O)COc1cccc(C)c1)CC(O)COc1cccc(C)c1 (stereo not given) | – | – | – | – | – | · | · | · | ·
Oc1c(Br)cc(Br)cc1C=NCc1ccccc1 | – | – | – | – | – | · | · | · | ·
O=C(CC(=O)Nc1nc(C23CC4CC(CC(C4)C2)C3)cs1)NCCO | -5.69 | – | – | – | – | 65.3% | – | – | –
CCOC(=O)C(NC(=O)c1ccccc1)=C(C)C | -8.9 | – | – | – | – | – | – | – | –
NC(=O)c1ccccc1NC(=O)CCN1C(=O)c2ccccc2C1=O | -6.9 | – | – | – | – | 85.2% | – | – | –
COc1cc(OC)c(C2N(C)c3ccccc3N2C)cc1OC | – | – | – | – | – | · | · | · | ·
O=C(Nc1ccc2nn(-c3ccccc3)nc2c1)c1cccnc1 | -5.72 | – | – | – | – | 84.3% | – | – | –
O=C(N/N=C\c1cn[nH]c1-c1ccc(Cl)cc1)c1cccs1 | – | – | – | – | – | · | · | · | ·
CCn1c(SCC(=O)N2CCCCC2C)nnc1-c1ccco1 (stereo not given) | – | – | – | – | – | · | · | · | ·
Cc1ccc(C)c(NC(=O)CN(C)C(=O)c2cccc(S(=O)(=O)N(C)C)c2)c1 | -4.9 | – | – | – | – | 84% | – | – | –
CCCn1c(-c2nonc2N)nc2ccccc21 | -8.3 | – | – | – | – | – | – | – | –
CC(CNS(=O)(=O)c1ccc(Cl)cc1)n1cncn1 (stereo not given) | – | – | – | – | – | · | · | · | ·
CN1CCC(NCCC(c2ccc(F)cc2)c2ccc(Cl)cc2)CC1 (stereo not given) | -4.56 | – | – | – | – | – | – | – | –
CCOc1ccc(NC(=O)CS(=O)(=O)c2cn(C)c3ccccc23)cc1 | -7.96 | – | – | – | – | – | – | – | –
Cc1cc(Nc2ccc(F)cc2)nc(N)n1 | – | – | – | – | – | · | · | · | ·
CC(/C=N/n1c(-c2cccnc2)n[nH]c1=S)=C\c1ccccc1 | – | – | – | – | – | · | · | · | ·
CC(=O)c1ccc(NC(=O)C(C)NCc2ccccc2Cl)cc1 (stereo not given) | -6.2 | – | – | – | – | – | – | – | –
O=C(COC(=O)c1cccs1)c1ccc2ccccc2c1 | -5.6 | – | – | – | – | – | – | – | –
CC(C)OCCCNc1ncnc2c1[nH]c1ccccc12 | -8.38 | – | – | – | – | 51.7% | – | – | –
COCC(=O)n1nc(-c2ccc(Cl)cc2)nc1NCc1ccc(F)cc1 | -4.93 | – | – | – | – | 80.9% | – | – | –
CSCCC(=O)N(C)CC1CCCN(CCc2cccc(C(F)(F)F)c2)C1 (stereo not given) | – | – | – | – | – | · | · | · | ·
COc1nc(Nc2ccccc2F)nc(OC)n1 | -8.1 | – | – | – | – | – | – | – | –
SMILES | MrgX1 antag | RGS4 block | MrgX1 ag | MrgX1 PAM | RGS4 pot | MrgX1 ant reconf | HEK293 Ca flux | HEK293 Ca counter | HEK293 Ca cntr2
O=C(Nc1cccnc1)c1ccc(COc2ccccc2Br)cc1 | -7.38 | – | – | – | – | – | – | – | –
O=C1NN(c2ccccc2)C(=O)/C1=C/c1ccc(-c2ccc(C(=O)O)cc2)o1 | – | – | – | – | – | · | · | · | ·
Cc1ccc(C(=O)OCC(=O)NC(=O)c2ccccc2)o1 | – | – | – | – | – | · | · | · | ·
Cc1ccc(NC(=O)NC2CCCc3ccccc32)cc1 (stereo not given) | -5.27 | – | – | – | – | – | – | – | –
COc1ccc(-n2nnnc2S(=O)(=O)Cc2ccc(C(=O)O)cc2)cc1 | -8.25 | – | – | – | – | – | – | – | –
Cc1ccc(Cn2nnc(C(=O)Nc3cc(C)ccc3C)c2N)cc1 | -4.62 | – | – | – | – | – | – | – | –
CCOc1ccc(NC(=O)C(=O)NCCN2CCN(S(=O)(=O)c3ccc(C)cc3)CC2)cc1 | – | – | – | – | – | · | · | · | ·
Cc1ccc2[nH]c3c(NCc4ccccc4)ncnc3c2c1 | -7.37 | – | – | – | – | – | – | – | –
CC(C)(C)c1ccc(OCC(=O)N/N=C/c2ccc(N3CCOCC3)cc2)cc1 | – | – | – | – | – | · | · | · | ·
COC(=O)c1cc(-c2ccc(C)o2)nc2ccccc12 | – | – | – | – | – | · | · | · | ·
Cc1cc(NC(=O)CNC(=O)C2CCCCC2)no1 | -5.3 | · | – | – | · | – | – | – | –
O=C(Nc1cccc(O)c1)c1cc(S(=O)(=O)N2CCCC2)ccc1Cl | -5.1 | – | – | – | – | – | – | – | –
CCCSCCCNC(=O)CC1Oc2ccccc2NC1=O (stereo not given) | -4.92 | – | – | – | – | – | – | – | –
COc1ccc(OC)c(-n2c(-c3ccccc3)n[nH]c2=S)c1 | -5.2 | – | – | – | – | – | – | – | –
O=C(CCC1CCCC1)NCCCN1CCOCC1 | -6.94 | – | – | – | – | – | – | – | –
O=C(CNC(=O)C1CCCCC1)Nc1ccccc1 | – | – | – | – | – | · | · | · | ·
COc1cc(NC(=O)COc2cc(O)c3c(c2)OC(C)(C)CC3=O)cc(OC)c1OC | -5 | – | – | – | – | 51% | – | – | –
CCOC(=O)c1cc(-c2ccccc2)n(Cc2cc(CC)no2)n1 | -5.51 | – | – | – | – | – | – | – | –
COC(C(=O)NC(C(C)C)C(C)C)c1ccccc1 (stereo not given) | -5.94 | – | – | – | – | – | – | – | –
CC(CN1CCOCC1)OC(=O)c1ccc2c(c1)OCCO2 (stereo not given) | – | – | – | – | – | · | · | · | ·
CCC(Sc1nc(N)c(NC(=O)c2ccc(Br)o2)c(=O)[nH]1)C(=O)O (stereo not given) | – | – | – | – | – | · | · | · | ·
O=C(NCCc1ccccc1)C1CCN(S(=O)(=O)N2CCC3(CC2)OCCO3)CC1 | -6 | – | – | – | – | – | – | – | –
